Our source for the IC50, Activity and MIC values is ChEMBL document CHEMBL1144725, “Seco-terpenoids and other constituents from Elateriospermum tapos” (J Nat Prod, 2008).

≈ marks a conversion by molar mass, not a printed value. Calls of active or inactive are those of the source. No cut-off for these calls is given here.

Assay [1] relates to NCI-H187. In words: Cytotoxicity against human NCI-H187 cells. Format: functional, cell-based.
In assay [2] the test system is KB. Briefly: Cytotoxicity against human KB cells. Format: functional, cell-based.
A short description of assay [3]: Cytotoxicity against human breast cancer cells. The assay is classed as functional, cell-based. The note with it: Cancer cell lines.
Assay [4] relates to Cancer cell lines. Briefly: Cytotoxicity against human breast cancer cells at 10 ug/mL. Format: functional, cell-based.
The subject of assay [5] is NCI-H187. In words: Cytotoxicity against human NCI-H187 cells at 10 ug/mL. Format: functional, cell-based.
Assay [6] has as its system Mycobacterium tuberculosis. Briefly: Antimycobacterial activity against Mycobacterium tuberculosis H37Ra by microplate alamar blue assay. Format: functional. In short, it runs like this:
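Microplate Alamar Blue assay against Mycobacterium tuberculosis H37Ra, with isoniazid and kanamycin sulfate as reference drugs.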
Background: The colour change of resazurin is a common sign of viable cells or microbes.

With `Cc1c2ccncc2c(C)c2c1[nH]c1ccccc12` [ELLIPTECINE], the IC50 came to 0.52 µg/mL (≈ 2.11 µM) in assay [1], 0.41 µg/mL (≈ 1.66 µM) in assay [2] and 0.13 µg/mL (≈ 0.528 µM) in assay [3].

Regarding `C=Cc1c(C)c(O)cc2c1CCC(C(C)(C)C(=O)O)[C@@]2(C)CC(=O)O` (stereo partly specified), the outcome in assay [4] and in assay [5] was inactive.

As for `COc1cc(O)c2c(=O)cc(-c3ccc(OC)c(-c4c(O)cc(O)c5c(=O)cc(-c6ccc(O)cc6)oc45)c3)oc2c1`, the result in assay [4] and in assay [5] was inactive.

On to `C=C(C)[C@@H]1CC[C@]2(C)CC[C@]3(C)[C@H](CC[C@@H]4[C@@]5(C)CC[C@H](O)C(C)(C)[C@@H]5CC[C@]43C)[C@@H]12`, for which the result in assay [4] and in assay [5] was inactive.

As for `NC[C@H]1O[C@H](O[C@H]2[C@H](O)[C@@H](O[C@H]3O[C@H](CO)[C@@H](O)[C@H](N)[C@H]3O)[C@H](N)C[C@@H]2N)[C@H](O)[C@@H](O)[C@@H]1O.O=S(=O)(O)O` [KANAMYCIN SULFATE], it took 1.25 µg/mL to inhibit growth in assay [6] (MIC).

As for `C=C[C@@]1(C)C(=O)C=C2C(=CC[C@@H]3C(C)(C)[C@H](O)C(=O)C[C@@]23C)[C@H]1O`, the outcome in assay [4] and in assay [5] was inactive.

As for `COC(=O)C(C)(C)C1CC[C@@]2(C)C3=CC[C@@]4(C(=O)O)CCC(C)(C)CC4[C@]3(C)CCC2[C@@]1(C)CC(=O)O` (stereo partly specified), the result in assay [4] and in assay [5] was inactive.

`C=C[C@]1(C)C=C2CC[C@@H]3C(C)(C)[C@H](O)C(=O)C[C@@]3(C)[C@@H]2C[C@@H]1O`: the result in assay [4] and in assay [5] was inactive.

For the compound `C=C(C)[C@H]1CC[C@]2(C)[C@H]3CC[C@@H]4[C@@]5(C)CC[C@H](O)C(C)(C)[C@@H]5CC[C@@]4(C)[C@]3(C)CC[C@@H]12`, the outcome in assay [4] and in assay [5] was inactive.

As for `CC1(C)[C@H](O)[C@@H](O)C[C@]2(C)[C@@H]1CC[C@]13C=C[C@](C)(C1)C(=O)C[C@H]32`, the result in assay [4] and in assay [5] was inactive.

In assay [6], `NNC(=O)c1ccncc1` [ISONIAZID] came in with an MIC of 0.05 µg/mL (≈ 0.365 µM).

In the case of `COc1cc(O)c2c(=O)cc(-c3ccc(O)c(-c4c(O)cc(O)c5c(=O)cc(-c6ccc(O)cc6)oc45)c3)oc2c1`, the outcome in assay [4] and in assay [5] was inactive.

As to `COC(=O)C[C@@]1(C)C(C(C)(C)C(=O)OC)CC[C@@]2(C)C3=CC[C@@]4(C(=O)O)CCC(C)(C)CC4[C@]3(C)CCC12` (stereo partly specified), the half-inhibitory concentration (IC50) was 4.65 µg/mL (≈ 8.76 µM) in assay [1] and 7.08 µg/mL (≈ 13.3 µM) in assay [3]. In assay [6], the MIC is 3.13 µg/mL (≈ 5.9 µM).

In the case of `CC(=O)O[C@H]1CC[C@]2(C)[C@H]3CC[C@]4(C)C(=CC[C@@]5(C(=O)O)CCC(C)(C)C[C@H]54)[C@]3(C)CC[C@H]2C1(C)C`, the outcome in assay [4] and in assay [5] was inactive.

Take `C=C(C)[C@@H]1CC[C@]2(C)CC[C@]3(C)[C@H](CC[C@@H]4[C@@]5(C)CC[C@H](OC(C)=O)C(C)(C)[C@@H]5CC[C@]43C)[C@@H]12`: the outcome in assay [4] and in assay [5] was inactive.

For the compound `COc1ccc(-c2cc(=O)c3c(O)cc(O)c(-c4cc(-c5cc(=O)c6c(O)cc(OC)cc6o5)ccc4O)c3o2)cc1`, the outcome in assay [4] and in assay [5] was inactive.

In the case of `CC1(C)CC[C@]2(C(=O)O)CC=C3[C@]4(C)CC[C@H]5C(C)(C)[C@@H](O)CC[C@]5(C)[C@H]4CC[C@@]3(C)[C@@H]2C1`, the result in assay [4] and in assay [5] was inactive.

As to `O=c1cc(-c2ccc(O)c(-c3c(O)cc(O)c4c(=O)cc(-c5ccc(O)cc5)oc34)c2)oc2cc(O)cc(O)c12`, the result in assay [4] and in assay [5] was inactive.

The IC50 is the concentration that gives 50% inhibition. Higher therefore signals weaker potency in that assay. The MIC is the lowest concentration that inhibits growth of the organism.
